Published values gathered from unrelated publications.
Protocols differ between the studies behind these lines.
Organism: Plasmodium falciparum
Observed: parasite growth

SMILES | test | test system | conditions | IC50
CCc1ccc(C2=NC(=Cc3ccc(CCCCCCCCCC(C)O)[nH]3)C(OC)=C2)[nH]1 (centres unmarked) |  | 7G8 | drug-resistant strain, blood stage | 24 nM
CCN(CC)CCCC(C)Nc1ccnc2cc(Cl)ccc12 (centres unmarked) |  | D6 | blood stage | 0.014 µg/mL
CC(C)(C)C(O)C(Oc1ccc(-c2ccccc2)cc1)n1cncn1 (centres unmarked) | SYBR Green |  | blood stage | 8690 nM
C[C@@H]1CC[C@H]2[C@@H](C)C(=O)O[C@@H]3O[C@@]4(C)CC[C@@H]1[C@]32OO4 |  | D6 | blood stage | 0.005 µg/mL
FC(F)(F)c1ccc2c(c1)nc(N1CCNCC1)n2Cc1ccccc1 |  | K1 | drug-resistant strain, blood stage | 415 nM
CCN(CC)CCCC(C)Nc1ccnc2cc(Cl)ccc12 (centres unmarked) | SYBR Green | W2 | drug-resistant strain, blood stage | 383 nM
CCCCCCCCCCOc1cc2c(O)c(C(=O)OCC)cnc2cc1OCC | SYBR Green | HB3 | blood stage | < 5.7 nM
CC1=C(C)C(c2ccc[nH]2)=NC1=Cc1ccc(CCCCCCCCCC(C)O)[nH]1 (centres unmarked) |  | 7G8 | drug-resistant strain, blood stage | 627 nM
CCN(CC)CCCC(C)Nc1ccnc2cc(Cl)ccc12 (centres unmarked) | ELISA | DD2 | drug-resistant strain, blood stage | 262 nM
COC1=CC(c2ccc[nH]2)=NC1=Cc1ccc(CCCCCCCCCCCO)[nH]1 |  | 7G8 | drug-resistant strain, blood stage | 93 nM
Clc1ccc2c(c1)nc(C1CCNCC1)n2Cc1ccccc1 |  | K1 | drug-resistant strain, blood stage | 76 nM
CCN(CC)CCCC(C)Nc1ccnc2cc(Cl)ccc12 (centres unmarked) |  | W2 | 72 h, drug-resistant strain, blood stage | 0.1 µg/mL
COC1=CC(c2cccn2C)=NC1=Cc1ccc(CCCCCCCCCC(C)O)[nH]1 (centres unmarked) |  | 7G8 | drug-resistant strain, blood stage | 1000 nM
NC1CCN(c2nc3cc(Cl)ccc3n2Cc2ccccc2)CC1 |  | K1 | drug-resistant strain, blood stage | 14 nM
COC1=CC(c2ccc[nH]2)=NC1=Cc1ccc(CCCCCCCCCCO)[nH]1 |  | 7G8 | drug-resistant strain, blood stage | 168 nM
O=C(Nc1ccc(F)cc1C(=O)O)c1ccc(-c2ccccc2)cc1 | resazurin | NF54 | 48 h, gametocyte | 9.43 nM
CCN(CC)CCCC(C)Nc1ccnc2cc(Cl)ccc12 (centres unmarked) |  | 7G8 | drug-resistant strain, blood stage | 63 nM
CCN(CC)CCCC(C)Nc1ccnc2cc(Cl)ccc12 (centres unmarked) |  | W2 | drug-resistant strain | 310 nM
CCN(CC)CCCC(C)Nc1ccnc2cc(Cl)ccc12 (centres unmarked) |  | W2 | 72 h, drug-resistant strain | 360 nM
Clc1ccc2c(N3CCN(CCCN4CCN(c5ccnc6cc(Cl)ccc56)CC4)CC3)ccnc2c1 |  | 3D7 | blood stage | 4.4 nM
COC1=CC(c2ccc[nH]2)=NC1=Cc1ccc(CCCCCCCCCCCCO)[nH]1 |  | DD2 | drug-resistant strain, blood stage | 23 nM
Brc1ccc2c(c1)nc(N1CCNCC1)n2Cc1ccccc1 |  | K1 | drug-resistant strain, blood stage | 64 nM
CCN(CC)CCCC(C)Nc1ccnc2cc(Cl)ccc12 (centres unmarked) |  | 3D7 | blood stage | 11 nM
CCN(CC)CCCC(C)Nc1ccnc2cc(Cl)ccc12 (centres unmarked) |  | DD2 | drug-resistant strain | 102 nM
COC1=CC(c2ccco2)=NC1=Cc1ccc(CCCCCCCCCC(C)O)[nH]1 (centres unmarked) |  | DD2 | drug-resistant strain, blood stage | > 2500 nM
OC(c1cc(C(F)(F)F)nc2c(C(F)(F)F)cccc12)C1CCCCN1 (centres unmarked) |  |  | blood stage | 37.2 nM
